Screening results: PubChem BioAssay, several laboratories
Rows were chosen to be rich in hits. Some 9.2% of all compounds tested hit in one or more screens of this group.
HCT116 PTEN-null: growth suppressors of cells with PTEN tumor suppressor deletion. HCT116 PTEN-null viability, CellTiter-Glo, 60 h; hits give low values. viability, % at 10 µM. 140,000 tested, 1.2% active;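 active = viability at or below a set limit, 4 SD under the median of all tested compounds, cut at about 3.7% in these data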;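 also: PTEN knockout HCT116 line with beta catenin targeted HCT116 as companion control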
Dynein transport: blocks dynein driven cargo transport along microtubules | 3617.4 mouse cells, GR-EGFP nuclear translocation imaging; test concentration mostly 20 µM; stimulated with dexamethasone, 1 µM; hits give low values | z-score, hits read low | 220,000 tested, 0.47% active | AID 1381;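 active = plate z-score of nuclear minus cytoplasmic receptor signal below a set negative limit, without overly bright fluorescence or cell loss, cut at about -3.5 in these data, passing the limit was not always enough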;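 also: z-score of nuclear minus cytoplasmic ring GR-EGFP intensity difference per well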
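Buffer or medium: tet-free, stripped-serum medium; reagent: dexamethasone at 1.0 µM final, 30 min; incubation: 48 h induction, 1 h compound, 30 min dex at 37 °C; measured by: formaldehyde fixation, Hoechst nuclear stain, 10x automated fluorescence imaging; read-out: nuclear-to-cytoplasmic GR-EGFP distribution per well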
bCat KO growth: beta-catenin-lacking colon tumor cell growth suppression; 140,000 tested, 1.5% active; viability, % at 10 µM; HCT116 beta-catenin knockout viability, CellTiter-Glo, 60 h; hits give low values;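 active = viability at or under a set limit, the compound median less 4 SD, cut at about 6% in these data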
Lmaj promast: reduces viability of Leishmania major promastigotes; resazurin fluorescence viability; inhibition, % at 10 µM; 200,000 tested, 9% active; AID 1063; in the data active = inhibition above about 50%;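 also: promastigotes grown with compound for 44 hours at 28 °C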
Autophagy mod: modulators of autophagy | MEF GFP-LC3 puncta imaging; test concentration mostly 10 µM | calls only at 10 µM (by protocol) | 190,000 tested, 0.98% active;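 active = percentage of spot-positive cells more than 3 SD above its plate mean, without a fluorescence outlier flag or 80% toxicity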
Hits are given with their value.

How did O=[N+]([O-])c1cc(S(=O)(=O)NCCCN2CCOCC2)ccc1Cl do in these assays?
HCT116 PTEN-null: inactive; Dynein transport: inactive; bCat KO growth: inactive; Lmaj promast: 99; Autophagy mod: inactive

How did CCOc1ccc2nc(N3CCC(C(=O)N4CCN(C5CCCCC5)CC4)CC3)sc2c1 do in these assays?
HCT116 PTEN-null: inactive; Dynein transport: inactive; bCat KO growth: inactive; Lmaj promast: 95

How did COc1ccc(Cl)cc1NC(=O)COC(=O)CNC(=O)c1ccc([N+](=O)[O-])c(C)c1 do in these assays?
HCT116 PTEN-null: inactive; Dynein transport: inactive; bCat KO growth: inactive; Lmaj promast: 56; Autophagy mod: inactive

What do the screens show for `C/C(=N\Nc1ccc(C(F)(F)F)cn1)c1ccncc1`?
Dynein transport: inactive; Lmaj promast: inactive; Autophagy mod: inactive

Results for CC(=O)c1cc(C#N)c(SCCC(C)C)nc1C ?
HCT116 PTEN-null: inactive; Dynein transport: inactive; bCat KO growth: inactive; Lmaj promast: inactive; Autophagy mod: inactive

Results for COc1ccc(-c2csc3nc(-c4ccc(C)cc4)oc(=O)c23)cc1OC ?
HCT116 PTEN-null: 1.8; Dynein transport: inactive; bCat KO growth: 1.7; Lmaj promast: inactive; Autophagy mod: inactive

What do the screens show for `CN(C)CCCN1C(=O)c2cccc3c(Br)ccc(c23)C1=O`?
Dynein transport: inactive; Lmaj promast: 100; Autophagy mod: inactive

What do the screens show for `COc1ccccc1N1CCN(S(=O)(=O)c2ccc(Br)s2)CC1`?
HCT116 PTEN-null: inactive; Dynein transport: inactive; bCat KO growth: inactive; Lmaj promast: inactive; Autophagy mod: inactive

How did Cc1ccc(N=Nc2c(N)[nH]n3c(=O)cc(-c4ccccc4)nc23)cc1 do in these assays?
HCT116 PTEN-null: inactive; Dynein transport: inactive; bCat KO growth: inactive; Lmaj promast: 93.8; Autophagy mod: inactive

How did Cc1[nH]n(-c2cccc(Cl)c2)c(=O)c1C=NCC(C)C do in these assays?
Dynein transport: inactive; Lmaj promast: inactive; Autophagy mod: inactive

What do the screens show for `COc1ccc(C(=O)C2CCCN(C(=O)c3ccc4cc[nH]c4c3)C2)c(C)c1` (centres undefined)?
Dynein transport: inactive; Lmaj promast: inactive; Autophagy mod: inactive

What do the screens show for `COc1ccc(OC)c(C(=O)c2ccc(C(=O)N3CCCCC3)cc2)c1`?
HCT116 PTEN-null: inactive; Dynein transport: inactive; bCat KO growth: inactive; Lmaj promast: inactive; Autophagy mod: inactive

How did COCCn1c(=NC(=O)c2cc(Cl)sc2Cl)sc2cc(S(N)(=O)=O)ccc21 do in these assays?
HCT116 PTEN-null: 2.3; Dynein transport: inactive; bCat KO growth: inactive; Lmaj promast: inactive; Autophagy mod: inactive

Results for CCn1cc(C(=O)N2CCN(c3ccccn3)CC2)c(=O)c2cc(S(=O)(=O)N(C)C3CCCCC3)ccc21 ?
Dynein transport: inactive; Lmaj promast: inactive; Autophagy mod: inactive

What do the screens show for `COc1ccc(C(c2nnnn2Cc2ccc(F)cc2)N2CCN(c3ccc(OC)cc3)CC2)cc1` (centres undefined)?
HCT116 PTEN-null: inactive; Dynein transport: inactive; bCat KO growth: inactive; Lmaj promast: 94; Autophagy mod: inactive

Results for Brc1ccc(OCc2ccccc2)c(CNCc2ccncc2)c1 ?
HCT116 PTEN-null: inactive; Dynein transport: inactive; bCat KO growth: inactive; Lmaj promast: 94; Autophagy mod: inactive

Results for O=C(C1CCCO1)N1CCN(C(=S)Nc2ccccc2)CC1 (centres undefined) ?
HCT116 PTEN-null: inactive; Dynein transport: inactive; bCat KO growth: inactive; Lmaj promast: 53; Autophagy mod: inactive

How did CC12CCC(C/C1=N/NC(=O)Nc1ccccc1)C2(C)C (centres undefined) do in these assays?
Dynein transport: inactive; Lmaj promast: 95; Autophagy mod: inactive

What do the screens show for `CC(=O)Nc1ccc(S(=O)(=O)N2c3ccccc3C(C)=CC2(C)C)cc1`?
Dynein transport: inactive; Lmaj promast: 100.0; Autophagy mod: active

How did COc1ccc(NC(=O)NCCN2CCN(c3cccc(Cl)c3)CC2)cc1 do in these assays?
HCT116 PTEN-null: inactive; Dynein transport: inactive; bCat KO growth: inactive; Lmaj promast: 85.2; Autophagy mod: inactive

Results for COC(=O)CCNCCSc1nnc(-c2ccco2)n1Cc1ccccc1 ?
Dynein transport: inactive

How did O=C(O)Cc1ccc2oc(-c3cccnc3)nc2c1 do in these assays?
Dynein transport: inactive; Lmaj promast: inactive; Autophagy mod: inactive

What do the screens show for `COc1cccc(C(c2nnnn2CCc2ccccc2)N2CCN(c3ccccc3)CC2)c1OC` (centres undefined)?
HCT116 PTEN-null: inactive; Dynein transport: inactive; bCat KO growth: inactive; Lmaj promast: 55; Autophagy mod: inactive

What do the screens show for `Nc1[nH]n(-c2ccccc2)c(=O)c1N=Nc1ccccc1`?
Dynein transport: inactive

What do the screens show for `Clc1cccc(Nc2nc(-c3ccncc3)nc3ccccc23)c1`?
Dynein transport: inactive

Results for CC(=NCCc1c(C)[nH]c2ccc(C)cc12)C1=C(O)CC(c2ccccc2)CC1=O (centres undefined) ?
HCT116 PTEN-null: inactive; Dynein transport: inactive; bCat KO growth: inactive; Lmaj promast: 98; Autophagy mod: inactive

Results for CCCn1c(/C=C/c2ccccc2)nc2ccccc21 ?
HCT116 PTEN-null: inactive; Dynein transport: inactive; bCat KO growth: inactive; Lmaj promast: 87.9; Autophagy mod: inactive

What do the screens show for `CN(CC(=O)N1CCCc2c1c(=O)oc1ccc(O)cc21)Cc1ccccc1`?
HCT116 PTEN-null: inactive; Dynein transport: inactive; bCat KO growth: inactive; Lmaj promast: inactive; Autophagy mod: inactive

What do the screens show for `CCN(CC)S(=O)(=O)c1ccc(N2CCOCC2)c(NC(=O)C(=O)c2c(-c3ccccc3)cc3ccccn23)c1`?
HCT116 PTEN-null: inactive; Dynein transport: inactive; bCat KO growth: inactive; Lmaj promast: inactive; Autophagy mod: inactive

Results for COC(=O)c1ccccc1NC(=S)N1CCC(N2CCCCC2)CC1 ?
Dynein transport: inactive; Lmaj promast: 73; Autophagy mod: inactive

What do the screens show for `CCOC(=O)c1c(C)n(C)c2ccc(OCC(O)Cn3c(C)nc4ccccc43)cc12` (centres undefined)?
HCT116 PTEN-null: inactive; Dynein transport: inactive; bCat KO growth: inactive; Lmaj promast: inactive; Autophagy mod: inactive

Results for COc1cc(/C=C/c2ccc3cccc([N+](=O)[O-])c3n2)ccc1OCC#N ?
HCT116 PTEN-null: inactive; Dynein transport: inactive; bCat KO growth: inactive; Lmaj promast: inactive; Autophagy mod: inactive

How did CN1CCN(C(=S)c2ccc(Cl)cc2)CC1 do in these assays?
HCT116 PTEN-null: inactive; Dynein transport: inactive; bCat KO growth: inactive; Lmaj promast: 90; Autophagy mod: inactive

What do the screens show for `Cc1[nH]n(-c2ccc(F)cc2)c(=O)c1C=Nc1ccc(S(=O)(=O)N(C)C)cc1`?
HCT116 PTEN-null: inactive; Dynein transport: inactive; bCat KO growth: inactive; Lmaj promast: inactive; Autophagy mod: inactive

How did CCC(=Nc1ccccc1)C1=C(O)CCCC1=O do in these assays?
Dynein transport: inactive

How did Cc1ccccc1NC(=S)NCCO do in these assays?
Dynein transport: inactive; Lmaj promast: inactive; Autophagy mod: active

What do the screens show for `O=C1/C(=C\c2ccncc2)SC(=S)N1C1CCCCC1`?
HCT116 PTEN-null: inactive; Dynein transport: inactive; bCat KO growth: inactive; Lmaj promast: 65.2; Autophagy mod: inactive
